Results: ChEMBL document CHEMBL4334465, “SAR Studies on Aromatic Acylhydrazone-Based Inhibitors of Fungal Sphingolipid Synthesis as Next-Generation Antifungal Agents” (J Med Chem, 2019)
Converted amounts (≈) assume the structure as drawn. The source made the active and inactive calls. The calls are words filed in the database; no cut-off is given here.

Legend:
Cryptococcus neoformans [1] = assay: Antifungal activity against Cryptococcus neoformans H99 measured after 24 to 72 hrs; assay type: functional; conditions: var grubii H99
How it was run: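 Modified CLSI broth microdilution with inoculum per M27A3. Compounds were serially diluted 32 to 0.03 μg/mL. Media: C. neoformans in HEPES-buffered YNB without amino acids (pH 7.0, 2% glucose); Candida strains in YNB without ammonium sulfate or amino acids plus 1% asparagine (pH 7.0, 2% glucose); A. fumigatus in RPMI (pH 7.0, 2% glucose).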

Cryptococcus neoformans [2] = assay: Fungistatic activity against Cryptococcus neoformans H99 by time-kill assay; assay type: functional, organism-based; conditions: var grubii H99
How it was run: (§1)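 Overnight C. neoformans washed in PBS and resuspended in HEPES-buffered YNB, pH 7.4. 2 × 10⁴ cells exposed to a range of drug concentrations in 10 mL with 0.5% DMSO final, at 37°C, 5% CO₂, shaking at 200 rpm. Aliquots sampled over 96 h, diluted and plated on YPD; CFU counted after 48 h at 30°C.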

A549 = assay: Cytotoxicity against human A549 cells after 24 to 48 hrs by MTT assay; assay type: functional; conditions: read-out: LD50 (the source's name)
How it was run: (§2)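 A549 and HepG2 kept in DMEM with 10% FBS and 1% pen-strep. At passage 7, seeded at 10⁵ cells/well and allowed to adhere 14 h. Compound added at 0.03–128 μg/mL, untreated wells as controls. Incubation 37°C, 5% CO₂ for 24 or 48 h. MTT (5 mg/mL in PBS) added for 4 h, formazan dissolved in DMSO, OD570.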

HepG2 = assay: Cytotoxicity against human HepG2 cells after 24 to 48 hrs by MTT assay; assay type: functional; conditions: read-out: LD50 (the source's name); how it was run: as §2
[3] = Selectivity index, ratio of LD50 for human A549 cells to MIC80 for Cryptococcus neoformans H99; assay type: toxicity; conditions: read-out: Selectivity Index
How it was run: (§3)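 SI = LD₅₀/MIC₈₀. Cytotoxicity: A549 or HepG2 cells (DMEM, 10% FBS, passage 7, 10⁵ cells/well) adhered 14 h, then exposed to 0.03–128 μg/mL for 24 or 48 h at 37°C, 5% CO₂; MTT 4 h, formazan dissolved in DMSO, read at 570 nm. MIC₈₀ against C. neoformans from broth microdilution in HEPES-buffered YNB, pH 7.0.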

[4] = Selectivity index, ratio of LD50 for human HepG2 cells to MIC80 for Cryptococcus neoformans H99; assay type: toxicity; conditions: read-out: Selectivity Index; how it was run: as §3
Cryptococcus neoformans [5] = assay: Fungicidal activity against Cryptococcus neoformans H99 measured after 96 hrs by time-kill assay; assay type: functional, var grubii H99; how it was run: as §1
Cryptococcus neoformans [6] = assay: Fungicidal activity against Cryptococcus neoformans H99 measured after 12 hrs by time-kill assay; assay type: functional, var grubii H99; how it was run: as §1
Cryptococcus neoformans [7] = assay: Fungicidal activity against Cryptococcus neoformans H99 measured after 72 hrs by time-kill assay; assay type: functional, var grubii H99; how it was run: as §1
Cryptococcus neoformans [8] = assay: Fungicidal activity against Cryptococcus neoformans H99 measured after 6 hrs by time-kill assay; assay type: functional, var grubii H99; how it was run: as §1

| SMILES | MIC80 (Cryptococcus neoformans [1]) [µg/mL] | Activity (Cryptococcus neoformans [2]) | CC50 (A549) [µg/mL] | CC50 (HepG2) [µg/mL] | selectivity ratio [3] | selectivity ratio [4] | MFC100 (Cryptococcus neoformans [5]) [µg/mL] | MFC100 (Cryptococcus neoformans [6]) [µg/mL] | MFC100 (Cryptococcus neoformans [7]) [µg/mL] | MFC100 (Cryptococcus neoformans [8]) [µg/mL] |
| --- | --- | --- | --- | --- | --- | --- | --- | --- | --- | --- |
| O=C(N/N=C/c1cc(Br)ccc1O)c1cc(Br)cc(Br)c1 | 0.06 (≈ 0.126 µM) | Active | 16 (≈ 33.5 µM) | 16 (≈ 33.5 µM) | 267 | 267 |  |  |  |  |
| CN(C)c1ccc(C(=O)N/N=C/c2cc(Br)cc(Br)c2O)cc1 | 0.5 (≈ 1.13 µM) | Active | 16 (≈ 36.3 µM) | 16 (≈ 36.3 µM) | 32 | 32 |  |  |  |  |
| O=C(N/N=C/c1cc(F)ccc1O)c1ccc(Br)cc1Br | 1 (≈ 2.4 µM) |  | 16 (≈ 38.5 µM) | 16 (≈ 38.5 µM) | 16 | 16 | 2 (≈ 4.81 µM) |  |  |  |
| O=C(N/N=C/c1cccc(Cl)c1O)c1cccc(C(F)(F)F)c1 | 1 (≈ 2.92 µM) |  | 32 (≈ 93.4 µM) | 32 (≈ 93.4 µM) | 32 | 32 | 2 (≈ 5.84 µM) |  |  |  |
| O=C(N/N=C/c1cc(Br)cc(Br)c1O)c1ccc(C(F)(F)F)cc1 | 0.12 (≈ 0.257 µM) |  | 4 (≈ 8.58 µM) | 8 (≈ 17.2 µM) | 33.3 |  |  | 1 (≈ 2.15 µM) |  |  |
| O=C(N/N=C/c1cc(OC(F)(F)F)ccc1O)c1ccc(Br)cc1 | 0.25 (≈ 0.62 µM) |  | 16 (≈ 39.7 µM) | 64 (≈ 159 µM) | 64 | 256 |  |  | 1 (≈ 2.48 µM) |  |
| O=C(N/N=C/c1cc(Br)cc(Br)c1O)c1cnc2ccccc2c1 | 0.25 (≈ 0.557 µM) | Active | 32 (≈ 71.3 µM) | 32 (≈ 71.3 µM) | 128 | 128 |  |  |  |  |
| O=C(N/N=C/c1cc(Br)ccc1O)c1ccc(Br)c(Br)c1 | 0.25 (≈ 0.524 µM) |  | 8 (≈ 16.8 µM) | 8 (≈ 16.8 µM) | 32 | 32 |  |  | 1 (≈ 2.1 µM) |  |
| CN(C)c1ccc(C(=O)N/N=C/c2ccc(Br)cc2O)cc1 | 0.25 (≈ 0.69 µM) | Active | 16 (≈ 44.2 µM) | 16 (≈ 44.2 µM) | 64 | 64 |  |  |  |  |
| O=C(N/N=C/c1cc(Cl)cc(Cl)c1O)c1ccc(Br)cc1Br | 1 (≈ 2.14 µM) |  | 128 (≈ 274 µM) | 64 (≈ 137 µM) | 128 | 64 |  |  |  | 0.5 (≈ 1.07 µM) |
| Cc1ccc(O)c(/C=N/NC(=O)c2ccc(Br)c(Br)c2)c1 | 0.12 (≈ 0.291 µM) |  | 16 (≈ 38.8 µM) | 16 (≈ 38.8 µM) | 133 | 133 |  |  | 0.5 (≈ 1.21 µM) |  |
| O=C(N/N=C/c1cc(Br)ccc1O)c1ccc(OC(F)(F)F)cc1F | 0.5 (≈ 1.19 µM) |  | 64 (≈ 152 µM) | 8 (≈ 19 µM) | 128 | 16 |  |  | 0.5 (≈ 1.19 µM) |  |
| O=C(N/N=C/c1cc(Br)cc(Br)c1O)c1ccc(OC(F)(F)F)cc1 | 0.5 (≈ 1.04 µM) |  | 64 (≈ 133 µM) | 16 (≈ 33.2 µM) | 128 | 32 |  |  | 4 (≈ 8.3 µM) |  |
| O=C(N/N=C/c1c(O)ccc2ccccc12)c1ccc(Br)c(Br)c1 | 0.12 (≈ 0.268 µM) | Active | 4 (≈ 8.93 µM) | 16 (≈ 35.7 µM) | 33.3 | 133 |  |  |  |  |
| O=C(N/N=C/c1cc(Br)ccc1O)c1ccc(OC(F)F)cc1 | 0.25 (≈ 0.649 µM) |  | 32 (≈ 83.1 µM) | 16 (≈ 41.5 µM) | 128 | 64 |  |  | 2 (≈ 5.19 µM) |  |
| O=C(N/N=C/c1cc(Br)ccc1O)c1ccccc1C(F)(F)F | 1 (≈ 2.58 µM) |  | 16 (≈ 41.3 µM) | 16 (≈ 41.3 µM) | 16 | 16 |  |  | 1 (≈ 2.58 µM) |  |
| O=C(N/N=C/c1cccc(Br)c1O)c1cccc(F)c1 | 1 (≈ 2.97 µM) |  | 16 (≈ 47.5 µM) | 16 (≈ 47.5 µM) | 16 | 16 |  | 2 (≈ 5.93 µM) |  |  |
